Experiments:
[1] = melting temperature; fluorescence melt of hairpins on a sequencing array, two-state fit, raised by 9.35 °C to match UV melts; details: sodium 0.088 M
How it was run: (§1)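 Cy3 fluorescence of library hairpins on a sequenced MiSeq flow cell, with annealed Cy3 and quencher oligos, was imaged in 50 mM Na-HEPES pH 8.0, 25 mM NaCl in 2.5 °C steps up to 60 °C. Signals were normalised to pre-quench Cy3 and to control variants. Melting temperature and folding enthalpy came from bootstrapped two-state fits, inverse-variance combined over four replicates. Fitted temperatures were raised by 9.35 °C to match UV melts.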

[2] = folding enthalpy; higher = less favourable; fluorescence melt of hairpins on a sequencing array, two-state fit; details: sodium 0.088 M
How it was run: as §1

Sequence	Tm [1] [°C]	folding enthalpy [2] [kcal/mol]
GTAACAGGAAACCGTTAC (((((.(....).)))))	37.5	-29.5
GTAACAGGAAACTGTCAC ((.((((....)))).))	30.7	-15.5
GTAACAGGAAACTGTTGC (.(((((....))))).)	45.3	-24.4
GTAACCCGAAAGGGATAC (((.(((....))).)))	48.6	-23.4
GTAACCGAAAGGTGGTAC ((((((....)))..)))	33.8	-12.3
GTAACCGAAAGGTTCTAC ((((((....)))..)))	37.7	-11.3
GTAACCGAAAGGTTTTAC ((((((....)))..)))	29.2	-8.83
GTAACGCGAAAGCGATAC (((.(((....))).)))	51	-24.1
GTAACGGGAAACCATTAC ((((.((....)).))))	28.4	-11.8
GTAACGGGAAACTGTTAC (((((.(....).)))))	46.3	-30.4
GTAACTCGAAAGAGATAC (((.(((....))).)))	42	-27.6
GTAACTCGAAAGAGGTAC (((.(((....))).)))	51.6	-28.7
GTAACTGGAAACAGCTAC (((.(((....))).)))	34.2	-30.1
GTAAGAGCGAAAGCTTAC (((..(((....))))))	33.5	-14.9
GTAAGCACGAAAGTGTAC (((..(((....))))))	27.9	-9.4
GTAAGCGAAAGCTATAC ((((((....))).)))	33.8	-14.9
GTAAGCGAAAGCTGTAC ((((((....))).)))	43	-15.7
GTAAGCGAAAGCTTTAC ((((((....))).)))	42	-12.9
GTAAGCGCGAAAGCGTAC (((..(((....))))))	28.8	-9.28
GTAAGCGGAAACGCTTAC (((((((....)))))))	65.2	-36.1
GTAAGCGGAAACGCTTGC (.(((((....))))).)	54.1	-22.7
GTAAGGACGAAAGTCTAC (((..(((....))))))	30.2	-8.78
GTAAGGCGAAAGCCTAC (((.(((....))))))	46	-11.4

Sequence	Tm [1] [°C]	folding enthalpy [2] [kcal/mol]
GTAAGGGCGAAAGCCTAC (((..(((....))))))	29.7	-8.85
GTAAGTCGAAAGACATAC (((.(((....))).)))	38.7	-21.5
GTAATCGAAAGATACTAC ((((((....)))..)))	31.4	-18.4
GTAATCGAAAGATTAC ((((((....))))))	53.3	-48.2
GTAATCGGAAACGATTAC (((((((....)))))))	56.4	-42.4
GTAATCGGAAACGATTGC (.(((((....))))).)	48.2	-25.6
GTAATCGGAAACGGTTAC ((((.((....)).))))	46.7	-33.2
GTAATCTCGAAAGAGTAC (((..(((....))))))	26.7	-10.9
GTAATGGGAAACCACTAC (((.(((....))).)))	27.6	-15.9
GTAATTCGAAAGAAATAC (((.(((....))).)))	33	-16.9
GTAATTCGAAAGAATAC (((.(((....))))))	32	-15.2
GTAATTGGAAACAGTTAC ((((.((....)).))))	35.9	-21.2
GTACAAGGAAACTTGCAC ((.((((....)))).))	34.1	-25.4
GTACACCCGAAAGGGTAC (((..(((....))))))	33	-9.29
GTACACCGAAAGGTATAC (((.(((....))).)))	39.1	-22.3
GTACACCGAAAGGTCTAC (((.(((....))).)))	30.9	-15.3
GTACACGGAAACGTGCAC ((.((((....)))).))	46.8	-17.9
GTACAGAAATGTAC (((((....)))))	40.4	-20.2
GTACAGCGAAAGCTTAC (((.(((....))))))	38.1	-13.1
GTACAGGAAACTGTAC ((((((....))))))	52.4	-41.6
GTACAGGCGAAAGCCTAC (((..(((....))))))	34.9	-8.61
GTACAGGGAAACCTGTAC (((((((....)))))))	59.4	-40.3
GTACATCGAAAGATCTAC (((.(((....))).)))	25.1	-10.2

Sequence	Tm [1] [°C]	folding enthalpy [2] [kcal/mol]
GTACATGGAAACACGTAC ((((.((....)).))))	36.2	-21.9
GTACCAGGAAACTGGCAC ((.((((....)))).))	42.1	-21.1
GTACCCCGAAAGGGCTAC (((.(((....))).)))	35.7	-14
GTACCCGAAAGGGACTAC ((((((....)))..)))	45.8	-14.3
GTACCCGAAAGGGAGTAC ((((((....)))..)))	39.9	-15.3
GTACCCGAAAGGGATAC ((((((....))).)))	47	-15.3
GTACCCGGAAACGGGCAC ((.((((....)))).))	50	-18.7
GTACCCTCGAAAGAGTAC (((..(((....))))))	25.2	-10.6
GTACCGGGAAACCGGTGC (.(((((....))))).)	57.1	-19.1
GTACCGTCGAAAGACTAC (((..(((....))))))	25.7	-8.88
GTACCTGGAAACAGGTGC (.(((((....))))).)	52.4	-28.1
GTACGACCGAAAGGTTAC (((..(((....))))))	19.8	-8.91
GTACGCGAAAGCGAGTAC ((((((....)))..)))	41.1	-13.8
GTACGCGAAAGCGCATAC ((((((....)))..)))	22.5	-5.57
GTACGCGGAAACGCACAC ((..(((....)))..))	33.1	-13.8
GTACGCGGAAACGCATAC (((.(((....))).)))	39.9	-19.6
GTACGCGGAAACGTGTAC ((((.((....)).))))	54.6	-28.1
GTACGGCGAAAGCCCTAC (((.(((....))).)))	35.9	-12.5
GTACGGCGAAAGCCTAC (((.(((....))))))	44.4	-14.9
GTACGGGAAACCGTAC ((((((....))))))	63.2	-27.9
GTACGGGGAAACTCGTGC (.(((.(....).))).)	39.6	-27.5
GTACGTGAAAACGTAC ((((((....))))))	59.5	-37
GTACTAGCGAAAGCTTAC (((..(((....))))))	28.2	-9.73

Sequence	Tm [1] [°C]	folding enthalpy [2] [kcal/mol]
GTACTCCGAAAGGACTAC (((.(((....))).)))	33.2	-14.1
GTACTCGAAAGAGCGTAC ((((((....)))..)))	28.5	-10.7
GTACTCTCGAAAGAGTAC (((..(((....))))))	52.5	-36.9
GTACTGGGAAACCAGTAC (((((((....)))))))	58.5	-36.9
GTACTGGGAAACCGGTAC ((((.((....)).))))	50.1	-35.3
GTACTTGCGAAAGCATAC (((..(((....))))))	30.2	-9
GTAGAAACGAAAGTTTAC (((..(((....))))))	27.4	-15.8
GTAGAAGGAAACTTCTAC (((((((....)))))))	51.4	-40
GTAGACGAAAGTCAATAC ((((((....)))..)))	27.6	-13.5
GTAGACGAAAGTCATAC ((((((....))).)))	39.9	-12.8
GTAGACGAAAGTCCCTAC ((((((....)))..)))	19.7	-7.5
GTAGACGAAAGTCGCTAC ((((((....)))..)))	40.5	-10.8
GTAGACGAAAGTCTTAC ((((((....))).)))	38.6	-14.6
GTAGAGGGAAACCTCCAC ((.((((....)))).))	31.2	-16.7
GTAGATGGAAACATCTGC (.(((((....))))).)	45.6	-20.8
GTAGCACGAAAGTGATAC (((.(((....))).)))	58.4	-39
GTAGCACGAAAGTGTAC (((.(((....))))))	40.4	-14.2
GTAGCGCGAAAGCGTAC (((.(((....))))))	44	-10.8
GTAGGAGCGAAAGCTTAC (((..(((....))))))	31.2	-11.2
GTAGGCGAAAGCCAGTAC ((((((....)))..)))	27.4	-8.17
GTAGGCGAAAGCCTCTAC ((((((....)))..)))	36.4	-8.87
GTAGGCGGAAACGCTTAC (((.(((....))).)))	48.2	-23.1

Source: the array DNA melting data of Ke et al. (doi:10.1101/2024.01.08.574731)
